# Data published in paper PMC3806199 (Nature communications, 2013).
# Bridge positions count the residues as written; N and C are the ends. Ends that are not written are not given here.
# Columns and labels:
# interscapular BAT = experiment: FDG PET/CT imaging of BAT metabolic activity; type: in vivo, mouse; conditions: versus cold-acclimated mice
# BAT = experiment: NIR fluorescence imaging; type: in vivo, mouse; conditions: 100 nmol iv, 1 hr, IRDye800 conjugate
# Method in brief: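 Subjects were 6-week-old C57BL/6 males, n=3 per group, with experiments done twice. Mice were pre-housed at 6 °C or RT, with propranolol where indicated. IRDye800-conjugated test peptide or a control WAT-homing peptide was given i.v. and circulated 1 h. Interscapular BAT and i.p. WAT were resected and imaged by NIR fluorescence with 785 nm laser excitation. Data are mean ± s.e.m.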
compound,measurement,setting,value
"OC[C@H]1O[C@@H](O)[C@H]([18F])[C@@H](O)[C@@H]1O [FDG, fluorine-18 deoxyglucose]",reduction in FDG uptake by BAT as a result of warm-acclimation,interscapular BAT,1.7 fold
CC(C)NCC(O)COc1cccc2ccccc12 (stereo not drawn) [propranolol],"reduction in FDG uptake by BAT, warm-acclimation combined with propranolol treatment",interscapular BAT; propranolol ip 5 mg/kg,4.1 fold
CKGGRAKDC (disulfide 1-9 (inferred)),accumulation in WAT and BAT (resected tissues),BAT,"accumulation in WAT, but not in BAT"
